# According to article PMC3264876 (Pharmaceutical Research, 2011):
# Assay: Nonsink release testing in MFDS
# Assay type: physicochemical
# Procedure, shortened: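 Nanoparticle or bulk crystalline suspensions (nanoparticles at about 6 mg/mL solids, various drug loadings) diluted to 40 μgA/mL in MFDS. MFDS: 7.3 mM NaTC, 1.4 mM POPC, phosphate/NaCl, pH 6.5, 290 mOsm. Stirred at 60 rpm. Duplicate aliquots per time point spun through 100-kDa MWCO filters, 12,000 rpm, 5 min. Free drug is dissolved plus micellar; split estimated from micelle partition coefficient and micelle volume fraction.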
compound,measurement,setting,value
Cc1ccc(-c2cc(C(F)(F)F)nn2-c2ccc(S(N)(=O)=O)cc2)cc1 [celecoxib],equilibrium partition coefficient into bile-salt micelles,MFDS,"approximately 1,000"
same,maximum concentration in MFDS (dissolved plus in bile-salt micelles),"MFDS pH 6.5, dose 40 μgA/mL",16 µg/mL
same,time to reach maximum concentration in MFDS,"MFDS, 40 μgA/mL",at least 1 h
same,concentration of celecoxib in bile-salt micelles,"MFDS, equilibrium",about 13.5 μg/mL
same,dissolved celecoxib concentration at equilibrium,"MFDS, from micelle partition coefficient and 0.5% micelle volume",approximately 2.5 μg/mL
